HCV core dimer: blocks dimerization of HCV core protein; hit rate 0.33% among 300,000; TR-FRET GST/Flag-core106 dimerization, 1536-well; inhibition, % at 5 µM;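 active = inhibition above the mean of all tested compounds plus 3 SD, set per screening campaign, cut at about 45% in these data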
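Assay system: GST-tagged and Flag-tagged HCV core protein residues 1-106 / Times: compound-protein-antibody incubation 4 h at 22.5 °C / Signal: time-resolved FRET, ex 340 nm, em 617 and 671 nm / Evaluation: % inhibition based on acceptor/donor emission ratio / Benchmarks: wells lacking GST-core106 and wells with excess unlabelled core106 / Repeats: singlicate, one well per compound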
SUMO HTRF inh: blocks human SUMOylation mediated by UBC9 | HTRF SUMOylation assay, SAE1/SAE2 + UBC9, in vitro | inhibition, % at 35 µM | hit rate 0.36% among 290,000 | AID 2006; in the data active = inhibition above about 50%, passing the limit was not always enough
Target sequence (P63279 whole entry, looked up): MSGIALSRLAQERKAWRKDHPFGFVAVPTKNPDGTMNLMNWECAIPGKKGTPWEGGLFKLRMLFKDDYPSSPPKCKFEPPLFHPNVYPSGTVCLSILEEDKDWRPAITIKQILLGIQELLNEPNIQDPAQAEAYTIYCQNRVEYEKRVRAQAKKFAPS
NS3 helicase inh: blocks Hepatitis C virus NS3 helicase unwinding; NS3 helicase DNA unwinding, Cy5 molecular beacon fluorescence; hit rate 0.56% among 290,000; inhibition, % at 10.9 µM;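 active = inhibition above the mean of all tested compounds plus 3 SD, set per campaign, cut at about 35% in these data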;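 also: 0% = DMSO wells and 100% = thioflavine S control wells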
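System: HCV NS3 helicase fragment; control set: DMSO and thioflavine S; technique: Cy5 fluorescence at 0 and 60 min, beacon hairpin quenching; reagent: beacon DNA duplex substrate plus ATP; replicates: singlicate; schedule: 1 h reaction at 25 °C, ATP-initiated; medium: MOPS buffer pH 6.5 with MgCl2, DTT, Tween20, BSA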
VIM-2 inhibitor: inhibitors of Pseudomonas aeruginosa VIM-2 metallo-beta-lactamase; purified VIM-2, nitrocefin hydrolysis, epi-absorbance fluorescence; inhibition, % at 5.6 µM; hit rate 0.89% among 290,000;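 active = inhibition above the mean of all tested compounds plus 3 SD, cutoff set per screening run, cut at about 7.5% in these data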;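 also: red hydrolysis product quenches plate fluorescence so inhibitors raise well fluorescence; 0% = enzyme with DMSO and 100% = DMSO without enzyme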
PHOSPHO1 inh: blocks human PHOSPHO1 phosphatase activity. Q8TCT1. recombinant PHOSPHO1, absorbance phosphatase assay. inhibition, % at 13.3 µM. hit rate 1.1% among 290,000. AID 1565; in the data active = inhibition above about 60%
Target sequence (Q8TCT1 whole entry, looked up): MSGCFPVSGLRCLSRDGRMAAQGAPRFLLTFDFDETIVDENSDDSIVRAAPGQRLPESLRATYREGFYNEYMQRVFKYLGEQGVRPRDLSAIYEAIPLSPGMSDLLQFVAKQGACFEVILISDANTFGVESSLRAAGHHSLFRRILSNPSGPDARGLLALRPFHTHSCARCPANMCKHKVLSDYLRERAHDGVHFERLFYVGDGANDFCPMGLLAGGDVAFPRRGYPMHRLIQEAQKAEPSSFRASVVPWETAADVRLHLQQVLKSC
IMP-1 inh: blocks Pseudomonas aeruginosa IMP-1 metallo-beta-lactamase; purified IMP-1, nitrocefin hydrolysis, epi-absorbance fluorescence; inhibition, % at 5.6 µM; hit rate 0.45% among 290,000; AID 1556;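 active = inhibition above the mean plus 3 SD of all compounds in the same screening run, cut at about 4.5% in these data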;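 also: 0% = IMP-1 with DMSO and 100% = DMSO wells lacking enzyme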
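System: purified IMP-1 / Input: IMP-1 dispensed at 0.2 nM / Medium: 50 mM HEPES pH 7.1, 50 µM ZnSO4, 0.05% Brij 35 / Timing: 15 min enzyme–compound preincubation, then 25 min nitrocefin reaction, 25 °C / Technique: plate fluorescence quenching by hydrolysis product, ex 480/em 530 nm / Repeats: singlicate testing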
* = called active by the depositor; · = not tested or not shown. This is a sample that favours compounds with a hit; in the whole collection about 3.1% have one here.

SMILES	HCV core dimer	SUMO HTRF inh	NS3 helicase inh	VIM-2 inhibitor	PHOSPHO1 inh	IMP-1 inh
Cc1ccc2nc(C)cc(C(=O)OCC(=O)Nc3cccnc3Cl)c2c1	-1	15	-4	0	61*	-3
O=C(O)c1cccc(-n2cccc2/C=C2/NC(=O)N(c3ccc(Cl)cc3)C2=O)c1	·	90*	28	1	16	-2
Cn1c2ccccc2c(=O)c2cc(C#Cc3ccc(N)cc3)ccc21	13	17	31	2	15	-3
COc1ccc(-n2c(-c3cnccn3)n[nH]c2=S)cc1	-2	7	11	-3	94*	-1
NS(=O)(=O)c1ccc(NC(=O)COC(=O)c2cnccn2)cc1	10	-5	0	0	36	0
O=C1C[C@H]2[C@H](CO)[C@@H](OC(=O)c3ccc(-c4ccccc4)cc3)C[C@H]2O1	-6	-5	5	-2	15	-5
COc1ccc(Cl)cc1NC(=O)CN1CCN(Cc2ccccc2)CC1	2	-2	-12	0	34	-4
COc1ccc(OC)c2c1C(=O)c1ccccc1C2=O	1	50*	-43	7	95*	-1
C=CCNC(=S)NNC(=O)c1csc(C)c1CC	1	16	3	-6	81*	-4
CCN(CC(=O)Nc1ccccc1C(F)(F)F)C(=O)c1oc2ccc(OC)cc2c1C	5	·	·	·	·	·
c1ccc2c(NCCc3c[nH]c4ccccc34)c3ccccc3nc2c1	-10	-3	-56	8.1*	20	-3
COc1ccc(-n2c(SC3CCOC3=O)nc3ccccc3c2=O)cc1OC (stereo unspecified)	6	12	-3	-1	66*	-4
Cc1ccc(C)n1-c1cccc(N)c1	64*	19	1	-1	-2	0
Cc1ccc(NC(=O)CSc2ccc(-c3cccnc3)nn2)c(C)c1	-18	6	8	-3	73*	-5
COc1ccc(CCC(=O)OC(C)C(=O)c2ccc(C)cc2)cc1 (stereo unspecified)	5	9	15	-4	12	-4
COc1ccc(Cc2nnc(NC(=O)CS(=O)(=O)c3ccccc3)s2)cc1OC	-8	-16	6	-2	32	-2
Cc1nnc(NC(=O)CSc2nnc3ncccn23)s1	-1	2	9	-1	37	0
O=C(N/N=C/C1CC2CCC1C2)c1c[nH]c2ccccc12 (stereo unspecified)	-8	2	11	-6	32	-1
Oc1ccc(CN2CCCCC2)c2cccnc12	-1	-11	5	0	15	-3
CCCCN(CC)CCNC(=O)c1cc2c(=O)[nH]c3ccc(C)cc3c2s1	-3	12	-16	8.3*	18	-3
O=C(NNC(=S)NC(=O)c1ccco1)c1ccc(NC(=O)c2ccccc2)cc1	1	-34	7	-3	71*	-6
O=C(COC(=O)C1CC2C=CC1C2)NCc1ccco1 (stereo unspecified)	76*	29	23	0	-4	-1
CCCCCCC(=O)N(O)C1CC(=O)N(c2ccc(C)cc2)C1=O (stereo unspecified)	3	8	19	-2	-14	-6
O=C(CSc1n[nH]c(-c2ccncc2)n1)NC1CCS(=O)(=O)C1 (stereo unspecified)	-8	31	-2	-5	98*	-3
c1ccc2c(c1)nnn2Cc1nnc2sc(-c3ccncc3)nn12	3	33	13	5	79*	1
SMILES	HCV core dimer	SUMO HTRF inh	NS3 helicase inh	VIM-2 inhibitor	PHOSPHO1 inh	IMP-1 inh
COc1ccc(C2(CNC(=O)c3cccs3)CCOCC2)cc1	-2	13	-1	-2	42	-2
CNC(=O)Nc1ccc2snnc2c1	3	23	8	-1	19	-3
CC(CCc1ccco1)NC(=O)CCc1nnc2ccc(NCc3ccc(Cl)cc3)nn12 (stereo unspecified)	5	·	-3	-1	13	-1
Cc1ccc(N=Cc2c(O)c3ccccc3n(C)c2=O)cc1	·	-8	-12	3	·	-1
COc1cccc(/C=N/N(C)C2=NS(=O)(=O)c3ccccc32)c1O	5	14	4	9.5*	·	-2
Cc1[nH]n(C(C)(C)C)c(=O)c1Sc1ccccc1	0	11	2	-2	94*	-3
Cc1nc2c3cc(Cl)ccc3n(CCN3CCCCC3)c2s1	-4	6	4	5	17	5.1*
Cc1cc2oc(C(=O)Nc3ccc(S(=O)(=O)Nc4nccs4)cc3)cc(=O)c2cc1Cl	58*	79	18	-1	-3	2
COc1ccc(OCC(=O)NNC(=O)Cc2coc3cc(OC)ccc23)cc1	19	-3	23	-2	8	5.6*
C[n+]1ccc(/C=C/c2ccc(Br)cc2)cc1	-4	13	10	-3	-67	8.3*
COc1cc(/C=N/Nc2nn3cnnc3c3ccccc23)ccc1O	-5	6	2	1	-109	-5
O=C(NN1C(=O)C2C(c3ccccc3)C=CC(c3ccccc3)C2C1=O)c1ccccc1 (stereo unspecified)	11	-8	-30	2	-24	34*
COc1ccc(Nc2c3ccccc3nc3ccccc23)cc1	1	3	-3	9.2*	·	-4
N#Cc1c(-c2ccco2)cc(-c2ccccn2)nc1N	73*	42	15	-3	11	1
O=C(CSc1nc2cc(S(=O)(=O)N3CCOCC3)ccc2o1)NC1CCCc2ccccc21 (stereo unspecified)	2	-6	-6	-2	76*	-5
CC1(C)Oc2ccc3ccc(=O)oc3c2/C(=C/Nc2ccccc2)C1=O	0	-4	5	-1	4	-3
Cn1c(=O)c2c(nc(N3CCc4ccccc4C3)n2C)n(C)c1=O	3	6	-7	-1	-1	-1
CCOC(=O)C(=CNNc1cccc(Cl)c1)C(=O)OCC	-3	-21	8	0	74*	-2
O=C(NCc1cccnc1)c1ccc(COc2ccc(Cl)cc2Cl)o1	2	14	2	-3	23	-4
Cc1nc2ccc(NC(=O)NCCO)cc2s1	1	26	11	2	-6	0
CCC(C)Sc1cc(C)c(C#N)c2nc3ccccc3n12 (stereo unspecified)	11	13	-1	10*	9	-2
c1ccc(-n2nnc3c(N4CCOCC4)ncnc32)cc1	-1	8	-2	-2	68*	-3
CCOC(=O)CNC(=O)CSc1nnc(-c2ccco2)n1Cc1ccco1	0	6	0	1	92*	-4
